Source: article PMC2193645 (The Journal of Experimental Medicine, 1999)

Columns and labels:
3.L2tg thymocytes = test: Three-color FACS of thymocytes from APLtg × 3.L2tg mice; assay type: in vivo, mouse; settings: for Interpretation: effect on thymic selection of 3.L2tg T cells: ligand expressed in thymus as mHEL epitope tag, in words
[1] = test system: splenocytes from APLtg × 3.L2tg mice; test: Primary T cell proliferation of naive splenocytes to Hb; assay type: cell-based, mouse; settings: in words
How it was run: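 Naive splenocytes from APLtg × 3.L2tg mice or 3.L2tg controls were plated at 5 × 10^5/well with increasing Hb(64–76) peptide concentrations for 48 h. They were then pulsed with 0.4 μCi [3H]TdR for 18 h, harvested and counted. Read-out was mean cpm of triplicate wells per peptide dose, and curves were averaged across several experiments.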

QC85.5 hybridoma = test: T cell hybridoma assay; assay type: cell-based, mouse; settings: IL-2 production; in words
How it was run: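 Increasing numbers of splenocytes from transgenic mice were cultured 24 h with QC85.5 hybridoma cells. QC85.5 was raised by immunizing CE/J mice with a position-72 altered Hb peptide, subcloned twice, and recognizes several position-72 variants. IL-2 in supernatant was measured by CTLL-2 proliferation and plotted as CTLL-2 cpm against splenocytes per well. Each point is the mean of triplicate wells.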

mature 3.L2 T cells [2] = settings: B cell apoptosis assay; cited from earlier work
3.L2 TCR = settings: cited from earlier work; for Half-life: longevity of the 3.L2 TCR–APL complex; for Half-life / Kd: BIAcore; for Kd: read-out: K D k off/k on, kinetic
mature 3.L2 T cells [3] = settings: cited from earlier work; for Effect on mature T cells: ligand class in words
3.L2.12 hybridoma = settings: cited from earlier work

Substance | Interpretation: effect on thymic selection of 3.L2tg T cells (3.L2tg thymocytes) | Response of naive 3.L2tg splenocytes to Hb(64–76) on the selecting background [1] | Stimulation of QC85.5 hybridoma by peptide (QC85.5 hybridoma) | Relative activity (mature 3.L2 T cells [2]) | Half-life (3.L2 TCR) [s] | Kd (3.L2 TCR) [µM] | Effect on mature T cells (mature 3.L2 T cells [3]) | Fold less active than N72(wt) (mature 3.L2 T cells [3]) [fold] | Reduction of 3.L2.12 stimulation by peptide (3.L2.12 hybridoma) [fold] | Increase in percentage of CD4-SP cells with high levels of the 3.L2 TCR over 3.L2tg control (3.L2tg thymocytes; P < 0.01) [%] | Binding to the 3.L2 TCR in BIAcore experiments (3.L2 TCR; in words)
GKKVITAFNEGLK [N72(wt), Hb(64–76)] | complete negative selection | tolerant to Hb(64–76) | produce IL-2 | 100 | 10.8 | 12 | the strongest agonist | – | – | – | –
Hb(64–76) N72E [Ligand E72] | no effect on 3.L2tg T cell development | – | – | none | – | – | no effect on mature T cells | – | – | – | –
Hb(64–76) N72A [Ligand A72] | modest negative selection | – | produce IL-2 | 0.0007 | <2 | – | a weaker antagonist | – | – | – | –
Hb(64–76) N72I [Ligand I72] | complete negative selection | tolerant to Hb(64–76) | – | 0.006 | 2.3 to 3.4 | 10 to 20 | an antagonist | – | – | – | –
Hb(64–76) N72T [Ligand T72] | identical effect | tolerant to Hb(64–76) | produce IL-2 | 2 | 5.1 | 9.9 | a weaker agonist | 50 | 50 | – | –
GKKVITAFQEGLK [Ligand Q72, Hb(64–76) N72Q] | enhance the positive selection | – | stimulated most strongly | none | – | – | no effect on mature 3.L2 T cells | – | – | 12 | no binding can be detected
